Screens deposited in PubChem by The Scripps Research Institute Molecular Screening Center.
CHO parental Ca: ATP-evoked calcium signal inhibitors, parental CHO, primary screen, counter-screen for OX1R antagonist project, cell-based, fluorescence, Fluo-8 calcium dye; parental CHO-K1, ATP-induced calcium, Fluo-8 fluorescence; 0.63% of 330,000 active; inhibition, % at 5.6 µM;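 active = inhibition above that plate's mean sample inhibition plus 3 SD, cut at about 26% in these data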;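 also: 0% = ATP-challenged DMSO wells and 100% = DMSO wells without ATP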
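Assay system – parental CHO cells · Reagent – ATP stimulus · Detection – intracellular calcium via Fluo-8 no-wash fluorescent dye · Evaluation – percent inhibition of ATP-evoked calcium rise, normalized to controls · Controls – ATP wells versus no-ATP DMSO wells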
GalR3 antagonist: GalR3 antagonists in HEK293 cells, primary screen, cell-based, fluorescence readout; HEK293 GalR3-CNG cAMP membrane potential fluorescence; galR3 body fused to GalR1 C-terminus; Galanin receptor type 3 (Homo sapiens), O60755; inhibition, % at 3 µM; 0.44% of 360,000 active;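 active = inhibition above the screen-wide average plus 3 SD, cut at about 13% in these data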;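 also: forskolin and galanin both at EC90 stimulate the cells; cAMP rise reported by CNG channel membrane potential dye signal; 0% = forskolin plus galanin with DMSO and 100% = forskolin alone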
Target sequence (O60755 1-299 limits assumed): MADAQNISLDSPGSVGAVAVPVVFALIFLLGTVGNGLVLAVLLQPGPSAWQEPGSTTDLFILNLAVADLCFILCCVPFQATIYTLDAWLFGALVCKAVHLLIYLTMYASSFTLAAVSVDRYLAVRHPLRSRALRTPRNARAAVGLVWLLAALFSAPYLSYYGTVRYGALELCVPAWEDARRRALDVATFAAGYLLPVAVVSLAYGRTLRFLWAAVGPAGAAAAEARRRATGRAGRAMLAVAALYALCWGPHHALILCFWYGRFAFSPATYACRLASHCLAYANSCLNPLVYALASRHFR
TAAR1 ag: human TAAR1 agonists, primary screen, Fluo-8 calcium fluorescence, CHO RD-HGA16 cells; Trace amine-associated receptor 1 (Homo sapiens), Q96RJ0; vehicle wells 0%, saturating PEA agonist 100%; activation, % at 3 µM; 0.99% of 360,000 active;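 active = activation above the mean activation of all test compounds in the run plus 3 SD, cut at about 38% in these data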
Target sequence (Q96RJ0 whole entry, looked up): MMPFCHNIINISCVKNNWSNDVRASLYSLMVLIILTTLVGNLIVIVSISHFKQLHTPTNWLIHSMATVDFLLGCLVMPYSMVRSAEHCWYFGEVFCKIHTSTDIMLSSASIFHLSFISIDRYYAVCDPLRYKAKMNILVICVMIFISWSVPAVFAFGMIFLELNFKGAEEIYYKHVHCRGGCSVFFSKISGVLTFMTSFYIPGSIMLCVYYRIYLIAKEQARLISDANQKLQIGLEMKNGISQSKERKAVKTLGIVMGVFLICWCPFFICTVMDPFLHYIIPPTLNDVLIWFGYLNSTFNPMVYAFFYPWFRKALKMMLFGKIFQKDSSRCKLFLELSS
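System: CHO-derived RD-HGA16 cells with stable Gα16 and human TAAR1. Times: 17-24 h plating, Fluo-8 75 min 37 °C, 30 min RT. Measured by: calcium-sensitive Fluo-8 signal, excitation 470-495, emission 515-575 nm. Read-out basis: % activation relative to PEA EC100 response. Control set: DMSO and PEA EC100. Repeats: no replicates (n 1).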
OX1R antag-1: antagonists of human orexin 1 receptor (OX1R). OX1R-expressing cells, FRET antagonist read-out. inhibition, % at 6.6 µM. 1.8% of 330,000 active; in the data active = inhibition mostly above about 38%, no sharp cut-off; inactive = mostly below about 40%;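 also: 0% = agonist challenge alone and 100% = reference antagonist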
TAAR1 antagonist: human TAAR1 antagonists, primary screen, Fluo-8 calcium fluorescence, CHO RD-HGA16 cells; Trace amine-associated receptor 1 (Homo sapiens), Q96RJ0; antagonist; inhibition, % at 3 µM; 1.5% of 360,000 active; AID 624466, 2012;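 active = inhibition above a per-plate cutoff, the mean inhibition of test compounds on that plate plus 3 SD, cut at about 49% in these data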;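 also: 0% = DMSO plus EC80 beta-PEA response and 100% = DMSO alone without agonist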
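Test system – hTAAR1-expressing CHO RD-HGA16 cells, Gα16-coupled · Reagent – β-PEA at EC80 concentration, post-compound challenge · Compound dosing – 3 µM, single point · Timing – 140 s kinetic read after compound, 140 s after agonist · Detection – Fluo-8 intracellular calcium dye fluorescence, real-time kinetic reads · Control set – DMSO and EC80 PEA controls · Repeats – n of 1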
OX1R antag-2: OX1R (HCRTR1) antagonists, primary screen, fluorescence, CHO/OX1R cells, Fluo-8 calcium, orexin A; Fluo-8 calcium fluorescence; inhibition, % at 5 µM; 0.43% of 330,000 active;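 active = inhibition above its plate's threshold, mean inhibition of all tested compounds on the plate plus 3 SD, cut at about 37% in these data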;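 also: 0% = orexin A challenge wells and 100% = SB-334867-A antagonist wells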
* marks the source's active call; other numbers are inactive results; . = no result given. Most compounds without a hit are left out; they make up all but 4.3% or so of the library.

SMILES	CHO parental Ca	GalR3 antagonist	TAAR1 ag	OX1R antag-1	TAAR1 antagonist	OX1R antag-2
O=C(Nc1ccc(Cl)cc1)Nc1nc(-c2sccc2Br)cs1	20	0	6	26	24	6
CC(=O)N(C1=C(N)C(=O)c2ccccc2C1=O)C(C)C	-3	-5	6	48*	5	-6
Cc1cc(C(=O)CN2C(=O)CCC2=O)c(C)n1Cc1ccccc1	-8	-5	40*	3	3	-3
CN(CC(=O)Nc1cccc(F)c1)CC(=O)Nc1cccc(S(=O)(=O)N(C)c2ccccc2)c1	.	-3	26	.	63*	.
CCN(CC)C(=O)[C@H]1C[C@H](CC(=O)NC(C)(C)C)C(=O)N2CCc3c([nH]c4ccc(Cl)cc34)[C@]12C	-38	-3	3	11	-20	-40
O=C(OCC(=O)N1CCOCC1)c1cccc(S(=O)(=O)Nc2ccc(F)cc2)c1	-12	2	10	2	-6	-28
Cc1cccc(N2CCN(S(=O)(=O)c3ccc4c(c3)CCC(=O)N4)CC2C)c1 (stereo not drawn)	40*	-4	10	27	18	-7
CN1/C(=C/C2CC(=O)N(c3cccc4ccccc34)C2=O)C(C)(C)c2ccccc21 (stereo not drawn)	-12	-2	16	13	50*	-1
Cn1cc([N+](=O)[O-])c(C(=O)Nc2ccc(Br)cn2)n1	7	-5	5	50*	-12	-17
O=[N+]([O-])c1ccc(Cl)cc1NCc1cccnc1	-5	-1	0	31	-24	-19
S=c1sc2c(Cl)ncnc2n1-c1ccccc1	.	-10	0	.	54*	.
On1ccccc1=S	41*	-1	7	14	16	37*
CC(C)c1[nH]nc2c1C(c1ccccc1)N(c1ccccc1)C2=O (stereo not drawn)	.	-3	2	.	-14	.
Cc1ccc2c(c1)CCCN2C(=O)c1cccs1	-4	-6	12	11	-15	-8
CCN(CC(=O)Nc1c(F)cccc1F)C(=O)c1ccc(Cl)c(S(=O)(=O)N2CCCCC2)c1	-7	-1	0	20	-4	-5
CCCCn1nc(C(=O)N(C)Cc2nc3ccccc3c(=O)[nH]2)c2ccccc2c1=O	.	-7	5	.	8	.
O=C(N/N=C/c1ccncc1)c1cccc(NC(=O)c2ccccc2Cl)c1	-3	-5	16	20	50*	-8
Nc1c(N)c2ccccc2oc1=O	-7	-5	8	15	-9	-12
CCCN(CC(=O)Nc1ccccc1OC)C(=O)Cn1[nH]c(=O)c2ccccc2c1=O	-22	-6	4	7	-5	-22
C=CCN(c1ccccc1)S(=O)(=O)c1ccc(Cl)c(C(=O)OCC(=O)c2[nH]c(C)c(C(C)=O)c2C)c1	-10	-9	5	33	50*	9
Cc1c(C(=O)Nc2ccc(F)cc2)oc2ccc(S(=O)(=O)N3CCCC3)cc12	-10	3	2	2	15	-22
CCCCN(Cc1ccccc1)S(=O)(=O)c1ccc2[nH]c(=O)oc2c1	-16	-1	13	25	49*	5
Cc1nccn1CC(=O)N/N=C/c1c[nH]c2ccccc12	-6	-5	25	30	-35	-7
Cc1ccc2nc(-c3ccccn3)cc(C(=O)NCCc3ccc(F)cc3)c2c1	-8	4	3	37	32	-29
NC(=O)c1ccsc1NC(=O)COC(=O)Cc1cccc2ccccc12	59*	104*	34	39	73*	75*
SMILES	CHO parental Ca	GalR3 antagonist	TAAR1 ag	OX1R antag-1	TAAR1 antagonist	OX1R antag-2
CCc1nc2ccc(C(=O)NCc3ccc(OC)cc3)cn2c1N(C)Cc1ccc(OC)cc1	.	5	1	.	30	.
O=C(CSc1cc(Cl)ccc1Cl)NCC1CCCO1 (stereo not drawn)	2	-6	8	3	-2	-10
CC(C)c1ccc(N=C2N=C(N)c3ccccc32)cc1	-1	-3	-2	20	0	2
CC(C)(C)NS(=O)(=O)c1ccc(CCC(=O)Nc2cc(Cl)ccc2Oc2ccccc2)cc1	43*	-1	4	81*	28	65*
O=[N+]([O-])c1ccc(S(=O)(=O)Nc2ccncc2)cc1	15	-2	8	25	-13	-1
CC(C)(C)OC(=O)N1CCC(C(=O)Nc2ccc(C(=O)NCc3ccccc3)cc2)CC1	.	-6	9	.	31	.
O=C(c1nc2ccc(Cl)cn2c1CN1CCCC1)N1CCc2ccccc2C1	-22	4	47*	-3	-18	-20
O=C1c2ccccc2C(=O)C1c1ccnc2ccccc12	-4	-4	5	69*	5	-13
CCOc1ccc(-n2c(-c3ccc(OC)cc3)c[n+]3c2CCCCC3)cc1	4	56*	1	4	18	-5
C[C@@H]1ON(C)[C@H]2C[C@H]3c4[nH]c5c(-c6ccc(Cl)cc6)cccc5c4CCN3C(=O)[C@@H]12	.	-6	-1	.	-11	.
COc1ccc(NC(=O)c2cc(-c3cc(F)ccc3OC)n[nH]2)c(OC)c1	.	-2	7	.	50*	.
O=C(Nc1ccccc1)c1nc[nH]c1C(=O)NCCCNC(=O)c1[nH]cnc1C(=O)Nc1ccccc1	-11	3	19	4	54*	11
COc1ccccc1/C=C1/C(=O)N(c2ccccc2)N=C1C	-7	-5	37*	-7	16	-20
Cc1[nH][nH]c(=O)c1C(c1ccc(-c2ccccc2C(=O)O)o1)c1c(C)[nH][nH]c1=O	-5	-5	3	50*	-2	-3
CN(C)CCN(C(=O)c1ccc(S(=O)(=O)N2CCCC2)cc1)c1nc2ccc(Br)cc2s1	0	-2	7	6	-20	-17
CC(C)=CCCC1=CC[C@H]2[C@@H](C1)C(C(C)C)=CC(=O)[C@@]2(C)O	.	-3	12	.	-26	.
O=[N+]([O-])c1ccc(-c2nnc(CNC3CCCC3)o2)cc1	-7	-5	3	63*	-9	-17
CC(C)CN1Cc2ccccc2Oc2cc(Br)ccc2S1(=O)=O	-39	-5	32	23	-18	-38
Cc1ccc(S(=O)(=O)N2CCCC2C(=O)NC2CCCCC2)cc1 (stereo not drawn)	-5	-1	18	57*	-18	17
CN(CC(=O)Nc1ccc2c(c1)CCC2)CC(=O)Nc1ccccc1Br	-15	-2	6	40*	-4	-6
CCCCCCCCN1C(=O)[C@@H](CC(=O)NCc2cccc3ccccc23)C[C@@]2(C(=O)OC)C1=C[C@H](C(C)(C)C)O[C@@H]2C	.	-7	15	.	-13	.
Cc1cccc(-c2noc(CN(C(=O)c3ccc(Br)o3)C(C)C)n2)c1	-15	4	15	35	11	-21
